Screening data: PubChem BioAssay, several laboratories
aDG glyco act: increases alpha dystroglycan glycosylation; Pro5-aDG cells, alpha-DG glycosylation AlphaScreen (IIH6); 0% Pro5, 100% B10-LARGE cell signal; activation, % at 10 µM; 360,000 tested, 0.22% active; AID 624168;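 active = activation of at least 8% versus controls, or a plate z-score of at least 8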;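 also: Pro5 are CHO cells carrying HIG-tagged alpha-DG that lacks glycosylation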
CSN inh: blocks human CSN-mediated cullin deneddylation | inhibition, % at 12.5 µM | Purified CSN, SCF-Nedd8-OG deneddylation, fluorescence polarization | 360,000 tested, 0.38% active;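 active = pattern-corrected inhibition above about 35%, with an unprinted fluorescence ratio check between 0.5 and 1.5, limit read from the data, passing the limit was not always enough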;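 also: 0% = enzyme with substrate and 100% = substrate without enzyme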
Target sequence (Q92905 whole entry, looked up, one chain of several): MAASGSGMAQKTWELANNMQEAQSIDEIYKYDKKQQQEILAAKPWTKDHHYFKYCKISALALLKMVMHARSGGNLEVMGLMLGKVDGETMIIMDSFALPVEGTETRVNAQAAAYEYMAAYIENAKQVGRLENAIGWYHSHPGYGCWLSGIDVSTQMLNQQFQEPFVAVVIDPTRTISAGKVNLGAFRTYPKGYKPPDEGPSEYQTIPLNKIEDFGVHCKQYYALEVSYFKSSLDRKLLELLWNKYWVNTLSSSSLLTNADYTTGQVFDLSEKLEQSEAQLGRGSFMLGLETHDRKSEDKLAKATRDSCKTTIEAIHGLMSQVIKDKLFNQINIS
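Assay system: purified human Csn5 enzyme expressed in HEK293T cells; measure: % inhibition; also added: SCFSkp2-Nedd8OG substrate at 10 nM final; technique: fluorescence polarization; times: reaction 90 min, room temperature; medium: Tris buffer pH 7.5, NaCl, DTT, Tween-20, trehalose, ovalbumin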
Rpn11 block: inhibitors of human proteasome Rpn11. O00487. human 26S proteasome, Ub4-pepOG fluorescence polarization; 20S core pre-blocked with epoxomicin. inhibition, % at 20 µM. 360,000 tested, 0.59% active;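 active = inhibition at 20 µM, scaled to each plate's controls, above about 33%, limit read from the data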
TPT1 inh: C. albicans TPT1 enzyme inhibition; recombinant caTPT1, FP RNA substrate dephosphorylation; inhibition, % at 5 µM; 300,000 tested, 0.81% active; AID 1962;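 active = inhibition above the mean of all tested compounds plus 3 SD, set per screening campaign, cut at about 24% in these data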;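 also: plate controls were DMSO alone for no effect and ferristatin control at 100 nM for full effect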
HNF4A DNA FP: change in binding of human HNF4 alpha to DNA | HNF4a-FITC DNA binding, fluorescence polarization, 1 h | activity change, % at 10 µM | 360,000 tested, 0.3% active | AID 1224865; in the data active = activity change above about 30%, passing the limit was not always enough
XiGFP reactiv: X-chromosome reactivation activator; activation, % at 7.58 µM; 360,000 tested, 0.055% active; XiGFP mouse fibroblasts, % GFP-positive cells imaging, 3 d; cells co-treated with 5-aza-dC sensitizer; scaled so ellipticine positive control = 100%;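 active = mean normalized replicate activation at least 10% and every replicate at or above 10%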;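 also: 0% = median of on-plate neutral control wells and 100% = ellipticine 6 µM median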
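Material: SV40-immortalized XiGFP fibroblast cells, line 68-5-11 | Buffer or medium: DMEM containing 5-aza-dC | Dosing: One concentration, pinned | Times: 3 d treatment, 15 min room-temperature fixation | Controls: Ellipticine 6 µM positive control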
TPT1 inh confirm: TPT1 (C. albicans) inhibition, confirmation; shares compounds with TPT1 inh; recombinant caTPT1, fluorescence polarization, RNase T1 coupled; inhibition, % at 5 µM; 2,400 tested, 74% active; AID 2149;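 active = inhibition above the primary screen limit, the mean inhibition of all tested compounds plus 3 SD, cut at about 25% in these data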
RNase T1 counter: RNase T1 inhibition in TPT1 counter-screen | shares compounds with TPT1 inh | RNase T1 cleavage, fluorescence polarization, 1536-well | inhibition, % at 5 µM | 2,400 tested, 83% active | AID 2153;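 active = inhibition above the solvent-only control well mean plus 3 SD, limit set per screening run, cut at about 23% in these data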;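 also: plate controls were DMSO wells with enzyme for no effect and wells without RNase T1 for full effect; inhibitors block cleavage so intact labeled substrate keeps polarization high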
Target sequence (P00651 whole entry, looked up): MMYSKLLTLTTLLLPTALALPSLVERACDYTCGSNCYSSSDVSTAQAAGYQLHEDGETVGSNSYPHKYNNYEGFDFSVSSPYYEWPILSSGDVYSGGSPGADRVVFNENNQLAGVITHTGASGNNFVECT
* hit, by the source's call; . = no result shown. The list is not random: actives were taken first. Their share in the collection is about 1.3%.

SMILES	aDG glyco act	CSN inh	Rpn11 block	TPT1 inh	HNF4A DNA FP	XiGFP reactiv	others
O=c1[nH]c2ccccc2n1C1CCN(C(CCc2ccccc2)c2nnnn2C2CCCC2)CC1 (stereo not given)	0	106*	7	.	2	0
C1=C(c2c[nH]c3ccccc23)CCNC1	.	.	.	80*	.	.	TPT1 inh confirm=50*;RNase T1 counter=58*
O=C(Cc1cccnc1)N1CCCCN2[C@H](CO)[C@@H](c3ccc(C#CC4(O)CCCC4)cc3)[C@H]2C1	.	.	.	.	.	0
Nc1c(C(=O)NCCN2CCOCC2)c2nc3ccccc3nc2n1Cc1ccccc1	1	3	-5	7	-2	0
CC(=O)N1[C@@H]2Cn3c(ccc(-c4cccc(C(=O)N(C)C)c4)c3=O)[C@H]1[C@@H](C(=O)O)[C@@H]2CO	.	.	.	.	.	0
O=Cc1c(C(=O)O)n(Cc2ccc(Cl)cc2)c2ccccc12	0	60*	.	77*	81*	0	TPT1 inh confirm=174*;RNase T1 counter=161*
O=C(O)[C@@H]1[C@@H](CO)[C@@H]2Cn3c(ccc(-c4ccncc4)c3=O)[C@H]1N2C(=O)C1CCC1	.	.	.	.	.	0
O=c1[nH]c(O)c(C=Nc2ccccc2Oc2ccccc2)c(=O)[nH]1	0	48*	19	0	4	0
O=C1CC(=O)N(c2ccc(Cl)cc2)C(=O)N1	0	14	19	14	12	0
C=CCN1C(=O)NC(=O)/C(=C/c2ccoc2)C1=O	0	17	-23	106*	-3	0	TPT1 inh confirm=10;RNase T1 counter=17
CC(C)NC(=O)N1C[C@@H]2C(c3ccccc3)[C@H](C1)N2C (stereo not given in full)	.	.	.	.	.	0
Cn1cccc1/C=C1/C(=O)NC(=O)N(Cc2ccc(F)cc2)C1=O	0	0	39	8	2	1
CS(=O)(=O)N1C[C@@H]2N[C@H](C1)C2c1ccccc1 (stereo not given in full)	.	.	.	.	.	0
Cn1cccc1/C=C1/C(=O)NC(=O)N(Cc2ccccc2)C1=O	0	3	9	14	4	0
CC(C)(C)n1nnnc1C(c1ccnc2ccccc12)N1CCC2(CC1)C(=O)NCN2c1ccccc1 (stereo not given)	0	123*	3	.	-2	0
CC1=NN(c2ccccc2)C(=O)C1/C=C1\C(=O)NC(=O)N(c2cc(C)cc(C)c2)C1=O (stereo not given)	0	-4	3	24	2	.
CN(C)CC#Cc1ccc([C@@H]2[C@@H](CO)N3CCCCN(C(=O)Cc4ccccn4)C[C@H]23)cc1	.	.	.	.	.	0
O=C(COc1ccccc1)N1CCN(C2CCCC2)CC1	0	-1	3	-2	40*	.
O=C1NC(=O)N(Cc2ccccc2)C(=O)/C1=C\c1ccco1	0	27	29	66*	0	0	TPT1 inh confirm=17;RNase T1 counter=23*
CCCCn1c(N)c(C(=O)NCCN2CCOCC2)c2nc3ccccc3nc21	0	36*	18	4	2	.
NC1C2CN3CCN(C2)CC1(c1ccccc1)C3 (stereo not given)	0	0	-17	-3	75*	0
Cc1ccsc1C(=O)C1CCCN(Cc2cnc(N3CCOCC3)s2)C1 (stereo not given)	0	101*	-4	4	-1	0
O=C(Cc1ccccn1)N1CCCCN2[C@H](CO)[C@H](c3ccc(-c4ccccc4F)cc3)[C@H]2C1	.	.	.	.	.	0
CC1=NN(c2ccccc2)C(=O)C1/C=C1/C(=O)NC(=O)N(c2cc(C)cc(C)c2)C1=O (stereo not given)	0	2	6	29*	2	.	TPT1 inh confirm=32*;RNase T1 counter=50*
O=C(Cc1cccnc1)N1CCCCN2[C@@H](CO)[C@H](c3ccc(/C=C/c4ccccc4)cc3)[C@@H]2C1	.	.	.	.	.	0
SMILES	aDG glyco act	CSN inh	Rpn11 block	TPT1 inh	HNF4A DNA FP	XiGFP reactiv	others
Cc1cccc(S(=O)(=O)N2[C@@H]3Cn4c(ccc(-c5ccc(F)cc5)c4=O)[C@H]2[C@@H](C(=O)O)[C@@H]3CO)c1	.	.	.	.	.	0
Cc1cccc(OP(N)(N)=O)c1C	1	115*	1	5	-1	0
N#Cc1ccc(-c2ccc([C@H]3[C@@H](CO)N4CCCCN(C(=O)Cc5ccccc5)C[C@H]34)cc2)cc1	.	.	.	.	.	0
C=CCN1C(=O)NC(=O)/C(=C/c2cccn2C)C1=O	0	-3	4	52*	0	.	TPT1 inh confirm=5;RNase T1 counter=8
O=C1NC(=O)C(=C/C=C/c2coc3ccc(Br)cc3c2=O)C(=O)N1	.	.	.	39*	.	.
Cc1ccccc1N1C(=O)CC(=O)NC1=O	0	-3	4	8	2	.
CCCNC(=O)N1[C@@H]2c3ccc(-c4cccc(C(=O)N(C)C)c4)c(=O)n3C[C@H]1[C@H](CO)[C@H]2C(=O)O	.	.	.	.	.	0
O=C1NC(=O)N(Cc2ccccc2)C(=O)/C1=C\N1CCCc2ccccc21	0	7	21	29*	0	0	TPT1 inh confirm=15;RNase T1 counter=21
C=CCN1[C@@H]2CN(C(C)=O)C[C@H]1C2c1ccc(Br)cc1 (stereo not given in full)	.	.	.	.	.	0
C[n+]1c(-c2ccccc2)c2cc(N)ccc2c2ccc(N)cc21	0	-25	-28	-47	-47	19*
Cc1c(C=O)c2ccccc2n1Cc1ccccc1	0	-1	1	-1	2	0
CCOc1ccc(N=Cc2c(O)n(CCc3ccc(OC)c(OC)c3)c(=O)[nH]c2=O)cc1	0	29	19	3	11	0
Cc1cccc(C)c1OP(N)(=O)Oc1c(C)cccc1C	0	-8	-4	-1	-5	0
O=c1[nH]c(=S)n(Cc2ccc(F)cc2)c(O)c1C=NCCCn1ccnc1	0	-2	1	3	4	0
Cn1cccc1/C=C1\C(=O)NC(=O)N(Cc2ccccc2)C1=O	0	0	10	25*	26	0	TPT1 inh confirm=22;RNase T1 counter=34*
COC(=O)[C@@H]1[C@@H](CO)[C@@H]2Cn3c(ccc(-c4cccc(C(=O)N(C)C)c4)c3=O)[C@H]1N2CC1CC1	.	.	.	.	.	0
CCCCN1C(=O)/C(=C\c2ccco2)C(=O)N(CCc2ccccc2)C1=O	0	21	26	43*	3	.	TPT1 inh confirm=6;RNase T1 counter=9
NS(=O)(=O)c1ccc(-c2ccc(C=C3C(=O)NC(=S)NC3=O)o2)cc1	.	.	.	36*	.	0
